EBNA-1 inhibitor: blocks EBNA-1 binding to DNA; EBNA-1 DNA binding, fluorescence polarization; AID 1950; 300,000 compounds, 0.34% hits; inhibition, % at 14.8 µM; in the data active = inhibition above about 28%
ALR inh: blocks human ALR sulfhydryl oxidase activity; P55789; purified ALR, DTT oxidation, H2O2 HRP-luminol luminescence; inhibition, % (concentration not given with the values); 290,000 compounds, 3.8% hits;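 active = mean replicate inhibition above about 79%, with every replicate also reaching it, limit read from the data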
Target sequence (P55789 whole entry, looked up): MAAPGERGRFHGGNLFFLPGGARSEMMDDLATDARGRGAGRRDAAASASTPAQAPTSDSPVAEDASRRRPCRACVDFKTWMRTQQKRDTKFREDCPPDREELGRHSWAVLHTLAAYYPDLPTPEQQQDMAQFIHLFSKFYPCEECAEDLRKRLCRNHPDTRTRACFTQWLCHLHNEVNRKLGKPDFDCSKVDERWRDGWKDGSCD
ZTA DNA inh: ZTA (EBV) inhibition in EBNA-1 counter-screen; P03206; ZTA-DNA binding, fluorescence polarization; inhibition, % at 11 µM; 320,000 compounds, 0.15% hits; AID 2234; in the data active = inhibition above about 33%
Target sequence (P03206 whole entry, looked up): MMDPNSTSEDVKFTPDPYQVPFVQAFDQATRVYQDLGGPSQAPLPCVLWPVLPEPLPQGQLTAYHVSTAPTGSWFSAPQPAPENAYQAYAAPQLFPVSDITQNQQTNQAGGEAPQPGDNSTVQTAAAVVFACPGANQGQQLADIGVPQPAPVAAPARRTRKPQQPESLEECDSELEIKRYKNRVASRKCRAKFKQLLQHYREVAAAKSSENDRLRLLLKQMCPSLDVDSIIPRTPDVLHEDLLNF
M18AAP inhibitor: PfM18AAP enzyme inhibition; recombinant PfM18AAP, H-Glu-NHMec fluorogenic cleavage; 290,000 compounds, 1.2% hits; inhibition, % at 7.35 µM;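 active = inhibition above the campaign mean inhibition over all tested compounds plus 3 SD, cut at about 28% in these data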;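 note: 0% = plate median of test compound wells and 100% = 2 mM ZnCl2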
core dimer inh: HCV core protein dimerization inhibition; TR-FRET GST/Flag-core106 dimerization, 1536-well; inhibition, % at 5 µM; 300,000 compounds, 0.33% hits;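 active = inhibition above the mean of all tested compounds plus 3 SD, set per screening campaign, cut at about 45% in these data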
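Material: Tagged HCV core106 pair (GST and Flag) | Amount: GST-core106 13.5 nM, Flag-core106 17 nM | Medium: KF-containing HEPES buffer, pH 7.45, DTT, CHAPS, BSA | Reagent: Eu donor and XL665 acceptor anti-tag antibodies | Schedule: 4 h at 22.5 °C | Technique: Time-resolved FRET, ex 340 nm, em 617 and 671 nm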
NS3 helicase inh: HCV NS3 helicase inhibition; 290,000 compounds, 0.56% hits; NS3 helicase DNA unwinding, Cy5 molecular beacon fluorescence; inhibition, % at 10.9 µM;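 active = inhibition above the mean of all tested compounds plus 3 SD, set per campaign, cut at about 35% in these data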;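 note: 0% = DMSO wells and 100% = thioflavine S control wells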
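System: HCV NS3 helicase fragment; control set: DMSO and thioflavine S; technique: Cy5 fluorescence at 0 and 60 min, beacon hairpin quenching; reagent: beacon DNA duplex substrate plus ATP; replicates: singlicate; schedule: 1 h reaction at 25 °C, ATP-initiated; medium: MOPS buffer pH 6.5 with MgCl2, DTT, Tween20, BSA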
NS3 hel confirm: HCV NS3 helicase inhibition, confirmation assay. shares compounds with NS3 helicase inh. NS3 helicase DNA unwinding, Cy5 molecular beacon fluorescence. inhibition, % at 10.9 µM. 1,600 compounds, 31% hits. AID 1943;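 active = inhibition above the mean of all tested compounds plus 3 SD, cutoff set per campaign, cut at about 36% in these data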
FID counter trip: intercalator displacement, NS3 helicase counter-screen. inhibition, % at 7.9 µM. 1,600 compounds, 4% hits. DNA fluorescent intercalator displacement, fluorescence. shares compounds with NS3 helicase inh; in the data active = inhibition above about 37%;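 note: 0% = vehicle and 100% = reference compound; higher means more displacement of ethidium bromide from the DNA hairpin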
* marks the source's active call; other numbers are inactive results; · = not tested or not shown. Rows were chosen to be rich in hits. Some 5.2% of all compounds tested hit in one or more screens of this group.

SMILES	EBNA-1 inhibitor	ALR inh	ZTA DNA inh	M18AAP inhibitor	core dimer inh	NS3 helicase inh	NS3 hel confirm	FID counter trip
CC(=O)Nc1ccccc1-c1nnn(CC(=O)Nc2ccc3c(c2)OCCO3)n1	5.8	0.2	9.5	-9.0	-0.3	5.1	·	·
CCOC(=O)CC(=O)CSc1nc2c(c(-c3cccs3)c1C#N)CCC2	-8.2	·	8.6	0.9	12.1	40.6*	4.0	-3.4
O=C(NC1CC1)c1cc(-c2ccco2)nc2ccccc12	·	·	·	-13.1	·	41.3*	34.4	5.7
COc1cc(/C=C2\C(=O)ON=C2c2ccccc2)cc(Br)c1O	1.2	·	13.1	21.6	6.3	38.3*	31.8	1.4
O=C(O)CN1C(=O)/C(=C\c2cc(Br)ccc2OCc2ccc(Cl)cc2)SC1=S	·	98.1*	·	7.4	·	38.9*	67.1*	59.2*
COc1ccc(NS(=O)(=O)c2cccc(C(=O)NNC(=O)CNC(=O)c3ccco3)c2)cc1	11.5	2.3	11.6	4.3	1.5	6.7	·	·
CC(=O)c1ccc2c(c1)C1C=CCC1C(C(=O)O)N2 (centres undefined)	·	·	·	21.4	·	50.6*	90.5*	0.9
COc1cc(OC)c(NC(=O)Cc2cccs2)cc1Cl	-0.8	-9.5	7.4	-14.0	6.5	-0.1	·	·
Cc1ccc(/C=C/C(=O)Nc2ncc(C)s2)o1	-6.3	1.1	5.9	13.5	-4.4	50.3*	-9.0	7.7
COc1cc(/C=C2/C(=O)NN(c3cccc(Cl)c3)C2=O)cc(OC)c1O	-1.3	91.0*	-15.4	24.3	8.5	46.3*	51.5*	14.3
COc1cccc(/C=N/NC(=O)C(=O)N/N=C/c2cccc(OC)c2O)c1O	·	·	·	-11.9	·	16.0	·	·
Cn1cccc1CC(=O)NNC(=S)Nc1ccccc1Cl	-2.5	63.6	0.1	11.5	14.3	45.6*	-9.1	13.0
CC(CN1CCCCC1)NC(=O)c1cccs1 (centres undefined)	4.8	-5.4	3.8	-4.5	0.5	5.8	·	·
CC(C)OC(=O)/C(=C/c1ccco1)c1ccccc1	6.9	·	-2.9	11.7	1.7	60.5*	-19.5	-9.0
COc1cccc(N2CCN(CC(=O)Nc3ccc(SC(F)F)cc3)CC2)c1	1.7	-14.1	-6.5	-1.5	-1.7	-14.5	·	·
O=C(O)C1Nc2c(cccc2C(F)(F)F)C2C=CCC12 (centres undefined)	·	-29.3	·	-20.5	·	7.3	·	·
Cc1ccc(/C=C/C(=O)Nc2cccc(S(=O)(=O)N3CCOCC3)c2)o1	13.4	10.3	16.5	-18.0	21.2	47.5*	-1.4	17.9
COc1cc(/C=N/NC(=O)c2cccc(C(=O)N/N=C/c3ccc(O)c(OC)c3)n2)ccc1O	·	1.7	·	-4.8	·	-8.4	·	·
Cn1c(SCC(=O)c2ccc(-c3ccccc3)cc2)nnc1-c1ccco1	17.9	87.6*	-1.1	-12.1	-16.1	68.3*	4.9	-26.9
COc1ccc(CCC(=O)Nc2cccc(S(=O)(=O)N(C)C)c2)cc1OC	-10.8	-5.7	6.2	0.9	-1.4	-6.4	·	·
Cc1cccn2c(=O)nc(SCC(=O)NCc3ccc4c(c3)OCO4)nc12	18.9	-6.4	4.7	·	5.6	·	·	·
CN1CCN(C(CNS(=O)(=O)c2ccc([N+](=O)[O-])cc2)c2ccc(F)cc2)CC1 (centres undefined)	4.8	·	11.0	·	1.0	·	·	·
O=C(O)c1ccc(Cl)c2c1C1C=CCC1C(c1ccccn1)N2 (centres undefined)	13.5	-18.9	31.5	-42.3	11.1	62.6*	75.2*	6.8
O=C(N/N=C/c1ccc([N+](=O)[O-])o1)c1ccc2c(c1)OCO2	·	-43.0	·	29.9*	·	40.3*	-11.6	6.0
CCN(CCCNC(=O)Cn1ncc2c([nH]c3ccc(C)cc32)c1=O)Cc1ccccc1	-1.8	7.1	-12.8	-1.2	-2.6	-18.9	·	·
CC(=O)c1ccc2c(c1)C1C=CCC1C(c1ccncc1)N2 (centres undefined)	-1.9	-15.7	-29.2	19.6	2.9	17.4	·	·

Screens as filed in PubChem.
